According to the RNAGym collection of RNA variant scans (doi:10.1126/science.aae0568):
Variants at the floor of the assay were thinned out.

B1: tRNA (parent)
chain: GUUCCGUUGGCGUAAUGGUAACGCGUCUCCCUCCUAAGGAGAAGACUGCGGGUUCGAGUCCCGUACGGAACG

Variants of: B1
Assay: yeast fitness relative to wild type (ratio to wild type); higher = fitter; tRNA-Arg(CCU), competitive growth, 37 C, YPD
How it was run: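 Changes in genotype frequencies gave Darwinian fitness relative to wild type. Frequencies were read by 100-nucleotide paired-end sequencing of gene amplicons before and after pooled Saccharomyces cerevisiae strains, carrying tRNA-Arg(CCU) gene variants at the native locus, were competed in YPD at 37°C for 24 hours in six replicates. A genotype was kept only with ≥ 100 starting reads, and estimates < 0.5 were set to 0.5.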

G18C C62A C66A and G18A C33A G44A U64C cannot be ordered by yeast fitness: ≤ 0.5 for the first, ≤ 0.5 for the second.

G18C G50A C62A and U19A C24G C29U G52C U64G cannot be ordered by yeast fitness: ≤ 0.5 for the first, ≤ 0.5 for the second.

Compared with G17C U28G G48A A69C, G18C A57U is higher in yeast fitness: ≤ 0.5 for the first, 0.555 for the second.

G18C C60A and G18C C60U cannot be ordered by yeast fitness: ≤ 0.5 for the first, ≤ 0.5 for the second.

Going from G18A G39U G48A C61G to G18A C31U, the yeast fitness rises from ≤ 0.5 to 0.663.

Compared with G18A C31G, U19A A57G is higher in yeast fitness: 0.666 for the first, 0.931 for the second.

U16G U53C C61G and G18C C29U C30U A37G C49U G67A cannot be ordered by yeast fitness: ≤ 0.5 for the first, ≤ 0.5 for the second.

First: G17A C22G C27A G63A
Second: G18A C30U C60G
The yeast fitness of the first is higher: 0.538 for the first, ≤ 0.5 for the second.

Compared with U19A A36C G51C U59A, G18A C31A G44A is higher in yeast fitness: ≤ 0.5 for the first, 0.534 for the second.

Going from G17C U35G to G18A C31A A43G G50A A57U, the yeast fitness rises from 0.554 to 0.572.

First: G17A C22U C27A C30G
Second: G17A C33U A36U C46A
The yeast fitness of the first is lower: ≤ 0.5 for the first, 0.822 for the second.

U19A A20U U53C and G17C C61G C66U cannot be ordered by yeast fitness: ≤ 0.5 for the first, ≤ 0.5 for the second.

Compared with U19A C27G G63C, G17A G18C G39C A65U is lower in yeast fitness: 0.754 for the first, ≤ 0.5 for the second.

Compared with U19A A43U A45C G67C, G17A A70C is higher in yeast fitness: ≤ 0.5 for the first, 0.842 for the second.

First: G17A A70G
Second: U16G G68C A69G
The yeast fitness of the first is higher: 0.866 for the first, 0.556 for the second.

Compared with G17A C24U, G17C C24A A45C G52A is lower in yeast fitness: 0.778 for the first, ≤ 0.5 for the second.

U19A C29U C55A A57C U59C and G18C C24U C66U cannot be ordered by yeast fitness: ≤ 0.5 for the first, ≤ 0.5 for the second.

First: G17A C22A A45C C46U C49U
Second: G17C C34U C61U
The yeast fitness of the first is lower: ≤ 0.5 for the first, 0.55 for the second.

G17A U28G C62G and U19A C27G C31U A69U cannot be ordered by yeast fitness: ≤ 0.5 for the first, ≤ 0.5 for the second.

Compared with G18C C31G G44C, U19A C29G U54C is lower in yeast fitness: 0.658 for the first, ≤ 0.5 for the second.

Going from G18A G23A C33A U64C to G18C G41C C62G, the yeast fitness falls from 0.789 to ≤ 0.5.

G18U A21U G52A and G18A G25A C46U C55A cannot be ordered by yeast fitness: ≤ 0.5 for the first, ≤ 0.5 for the second.

First: G17C C46A A65C
Second: U19A C30U G38C
The yeast fitness of the first is lower: ≤ 0.5 for the first, 0.694 for the second.

Going from G18A A37G to G18A U19C A43U U59A, the yeast fitness falls from 0.547 to 0.538.

Going from G17A C22U to G18A A21U A37U A42U C46A G58C U64A, the yeast fitness falls from 0.737 to ≤ 0.5.

Going from G18C C29U C34U to G17A A37C, the yeast fitness rises from ≤ 0.5 to 0.681.

First: G17C C24U C46G C62G
Second: U19A U54A
The yeast fitness of the first is lower: 0.572 for the first, 0.706 for the second.

Compared with G18A U19G C60U A69C, G17C U47G G67A A69U is higher in yeast fitness: ≤ 0.5 for the first, 0.55 for the second.

Compared with U19C A20C C24A G56A, U19A A45U C46U is higher in yeast fitness: ≤ 0.5 for the first, 1.07 for the second.

Going from G18C C29U C30U C49U G67A to G18C C24G A45G C55G, the yeast fitness rises from ≤ 0.5 to 0.693.

G17A C30G G67C and G18A C31A C60A cannot be ordered by yeast fitness: ≤ 0.5 for the first, ≤ 0.5 for the second.

Compared with G17A C49U, G17A C49G is lower in yeast fitness: 0.892 for the first, 0.761 for the second.

Compared with G18C G44A G63C A65C, G17A U35G G48C C66U is higher in yeast fitness: ≤ 0.5 for the first, 0.535 for the second.

U19A U28A C31G A43G A45G and U19A U32C C49A cannot be ordered by yeast fitness: ≤ 0.5 for the first, ≤ 0.5 for the second.

Compared with G18C C34U A69C, G17A C31U U35C A57G is higher in yeast fitness: ≤ 0.5 for the first, 0.527 for the second.

First: G17C A20C
Second: G17A C22A A45C C46U
The yeast fitness of the first is lower: 0.54 for the first, 0.578 for the second.

Compared with U19C A20U C55A, G17A G25C A65U is higher in yeast fitness: ≤ 0.5 for the first, 0.625 for the second.

First: G17C C46U G68A
Second: G18A U32C A69C
The yeast fitness of the first is lower: ≤ 0.5 for the first, 0.549 for the second.

U16G U19A G23C C49U and G17C U35A C61U cannot be ordered by yeast fitness: ≤ 0.5 for the first, ≤ 0.5 for the second.

Compared with G17C U53A, G17A C55U is higher in yeast fitness: 0.583 for the first, 0.681 for the second.

Compared with G17C C22G C24A C62A A70C, G17C C29U is lower in yeast fitness: 0.57 for the first, 0.545 for the second.

U19A C34G A57U and G18C C62G G67U cannot be ordered by yeast fitness: ≤ 0.5 for the first, ≤ 0.5 for the second.

First: G17A G25C A40U
Second: G18A U47C C62A
The yeast fitness of the first is higher: 0.574 for the first, ≤ 0.5 for the second.

Compared with G18A A37C C55U A57G, G17A C46U U59A is higher in yeast fitness: ≤ 0.5 for the first, 0.584 for the second.

Compared with G17A C31A, G17A C31G is higher in yeast fitness: 0.706 for the first, 0.85 for the second.

Compared with U19A U28C A69C, G17A C30U A40U A57U is lower in yeast fitness: 0.674 for the first, ≤ 0.5 for the second.

G18A A21U U32A C62G A65G and G17C U53A C60A G67A cannot be ordered by yeast fitness: ≤ 0.5 for the first, ≤ 0.5 for the second.

U19A C27A C46A G67A and U19A C49A U54G U59A G63C A69G cannot be ordered by yeast fitness: ≤ 0.5 for the first, ≤ 0.5 for the second.

U19C A37G G58C C61U U64C and G18A A37U U47A C62U cannot be ordered by yeast fitness: ≤ 0.5 for the first, ≤ 0.5 for the second.

Going from G18U U26A G67C to U19A A21C G25C G68C, the yeast fitness rises from ≤ 0.5 to 0.752.

Compared with U19A G48A A65U, G17A C22U C46U C66U A70C is lower in yeast fitness: 0.71 for the first, ≤ 0.5 for the second.

Compared with G17A U19C C66U, G17C G23U U28A C31G A65G is lower in yeast fitness: 0.665 for the first, ≤ 0.5 for the second.

First: U19A C46U C49G
Second: G17A C24U C34A A40G C61U A69U
The yeast fitness of the first is higher: 1.07 for the first, ≤ 0.5 for the second.

G17A C34U U47A G68C and G18A C55A C62G cannot be ordered by yeast fitness: ≤ 0.5 for the first, ≤ 0.5 for the second.

First: U19A G39A G44A
Second: U19A A45G G68C
The yeast fitness of the first is higher: 0.873 for the first, ≤ 0.5 for the second.

Going from G18C G25C U47C to U19A C46U G67A, the yeast fitness rises from ≤ 0.5 to 0.957.

First: G17C U28A C34G G38A G51A
Second: G18C C24G C46A G56C G58A
The yeast fitness of the first is higher: 0.512 for the first, ≤ 0.5 for the second.

G17A C22G U28A C31G C55A G68C and G18A A21U C49A C60G A70U cannot be ordered by yeast fitness: ≤ 0.5 for the first, ≤ 0.5 for the second.

First: G17A C61G
Second: U19A C27A C46A
The yeast fitness of the first is higher: 0.573 for the first, 0.506 for the second.

First: G18A G25C C49U
Second: G18A C22G C31U
The yeast fitness of the first is higher: 0.74 for the first, 0.682 for the second.

First: G18C G52C C60U
Second: G18C U26G
The yeast fitness of the first is lower: 0.591 for the first, 0.644 for the second.

Going from G18C U26A to G18A C24A C62U, the yeast fitness falls from 0.609 to 0.536.

Going from G18C C30U U32A C34G A45C U47G A57G to U19A A21G, the yeast fitness rises from 0.688 to 0.987.

Going from U19A C49G G56U to U19A C46U G48A U53C, the yeast fitness rises from 0.558 to 0.784.

Compared with U19A C34G A43C, G18A C24G C66U is lower in yeast fitness: 0.534 for the first, ≤ 0.5 for the second.

G17U A37U and G18A C30U A40G G68C cannot be ordered by yeast fitness: ≤ 0.5 for the first, ≤ 0.5 for the second.

Compared with G17A A37C C55U, G17A U28C A42C U47A C66U is lower in yeast fitness: 0.56 for the first, ≤ 0.5 for the second.

G17A A20G C29U C33U C60G and G17C U35C C60U cannot be ordered by yeast fitness: ≤ 0.5 for the first, ≤ 0.5 for the second.

Going from G17C A37C to U16G G41A A69U, the yeast fitness falls from 0.644 to 0.527.

U19A C22U A40U G51C and G18A U26G A42U A65G C66G G68A cannot be ordered by yeast fitness: ≤ 0.5 for the first, ≤ 0.5 for the second.

Compared with G17A G25A C31G G68A, U19A C27U A65U is higher in yeast fitness: ≤ 0.5 for the first, 0.717 for the second.

Compared with G18C A42U G48C G68C A69U, U16G U26G A36G G68C is higher in yeast fitness: ≤ 0.5 for the first, 0.629 for the second.

G18C G23A G25C A37G A43C C55G C62G and U16G U28G C34U C49U G63C cannot be ordered by yeast fitness: ≤ 0.5 for the first, ≤ 0.5 for the second.

Compared with G18U U26A U59C C66A A70U, G17A G23A C66A is higher in yeast fitness: ≤ 0.5 for the first, 0.776 for the second.

Compared with G17A C46U A65C, G18A C30U A45C G52C is lower in yeast fitness: 0.658 for the first, ≤ 0.5 for the second.

G18U C34U and G17A C31A G68C cannot be ordered by yeast fitness: ≤ 0.5 for the first, ≤ 0.5 for the second.

First: U19C A20U C29U G41C
Second: G18A A21C G23U U32A A42U G48C U64A
The yeast fitness of the first is lower: ≤ 0.5 for the first, 0.529 for the second.

First: G18C C61A
Second: G17C C27U A65C
The yeast fitness of the first is higher: 0.627 for the first, 0.54 for the second.

Compared with G18C G25C U28G A42G, G17C G48A is higher in yeast fitness: ≤ 0.5 for the first, 0.685 for the second.

First: G17C C29U A37C A65C
Second: G17C U19A C49G A69G
The yeast fitness of the first is higher: 0.555 for the first, ≤ 0.5 for the second.

G18C C34U and G18A G23C C30G A36U cannot be ordered by yeast fitness: ≤ 0.5 for the first, ≤ 0.5 for the second.

G18A C27U G39A C60A and G17A A20G C27G A36C A65U cannot be ordered by yeast fitness: ≤ 0.5 for the first, ≤ 0.5 for the second.

First: U19A C22G C24U C33G
Second: G18A U47C
The yeast fitness of the first is lower: 0.674 for the first, 0.728 for the second.

In the case of U19A G38C G56C, the yeast fitness is reported as ≤ 0.5.
